We go through 28 molecules from ChEMBL document CHEMBL1130159, “Chlorogenic acid and synthetic chlorogenic acid derivatives: novel inhibitors of hepatic glucose-6-phosphate translocase” (J Med Chem, 1997).

The nature of experiment [1]: Inhibition glucose-6-phosphate hydrolysis in highly intact microsomal preparations obtained from livers of 20-h fasted rats. It is filed as functional, microsomes, Rattus norvegicus, Liver, Microsome. The essentials: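 Male Wistar rats (160-180 g), fasted 20 h; liver microsomes by differential centrifugation, intactness usually above 97% (1 mM mannose 6-phosphate). 100 μg protein, 1 mM glucose 6-phosphate, 250 mM sucrose/50 mM HEPES pH 7.0, 10 min, 22 °C, compound 0.1-1000 μM (MeOH stock). Phosphate read at 630 nm, background-corrected; IC50 by nonlinear least-squares; at least two experiments.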

The species named for experiment [2] is Rattus norvegicus. The experiment can be described thus: Percent inhibition against glucose-6-phosphate hydrolysis in highly intact microsomal preparations obtained from livers of 20-h fasted rats at 1 mM. The format is functional, microsomes. To be noted: Liver, Microsome. The essentials: (§1)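 Intact microsomes from 20-h-fasted male Wistar rat liver; 100 μg protein incubated 10 min at 22 °C with 1 mM glucose 6-phosphate in pH 7.0 sucrose/HEPES buffer, ≤1.25% methanol. Released phosphate measured colorimetrically at 630 nm after background subtraction. Percent inhibition versus vehicle control; representative of at least two independent experiments.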

The species named for experiment [3] is Rattus norvegicus. The experiment can be described thus: Percent inhibition against glucose-6-phosphate hydrolysis in highly intact microsomal preparations obtained from livers of 20-h fasted rats at 0.25 mM. It is filed as functional, microsomes. Particulars: Liver, Microsome. The essentials: as §1
For experiment [4], the species on record is Rattus norvegicus. The experiment can be described thus: Percent inhibition against glucose-6-phosphate hydrolysis in highly intact microsomal preparations obtained from livers of 20-h fasted rats at 0.23 mM. It is filed as functional, microsomes. To be noted: Liver, Microsome. The essentials:
as §1

For the molecule `CC(C)CCC(=O)O[C@@H]1C[C@](OCCCc2ccc(Cl)cc2)(C(=O)O)C[C@@H](O)[C@H]1O`, 41 µM corresponded to half-maximal inhibition in experiment [1] (IC50).

In the case of `CO[C@@]1(C(=O)O)C[C@@H](O)[C@@H](O)[C@H](OC(=O)/C=C/c2ccc(O)cc2)C1`, the IC50 in experiment [1] amounted to 280 µM.

In turn, `O=C(/C=C/c1ccc(O)cc1)O[C@@H]1C[C@](O)(C(=O)O)C[C@@H](O)[C@H]1O` returned an IC50 in experiment [1] of 250 µM.

The molecule `O=C(/C=C/c1ccc(O)c(O)c1)O[C@@H]1C[C@](O)(C(=O)O)C[C@@H](O)[C@H]1O` [CHLOROGENIC ACID] came in with a 50% inhibitory concentration (IC50) in experiment [1] of 230 µM.

In turn, `O=C(O[C@@H]1C[C@](OCCCc2ccc(Cl)cc2)(C(=O)O)C[C@@H](O)[C@H]1O)C1CCCCC1` returned a half-inhibitory concentration (IC50) in experiment [1] of 8.9 µM.

In experiment [1], `O=C(/C=C/c1cccnc1)O[C@@H]1C[C@](O)(C(=O)O)C[C@@H](O)[C@H]1O` displayed an IC50 greater than 1000 µM.

In the case of `O=C(CCc1ccc(O)c(O)c1)O[C@@H]1C[C@](O)(C(=O)O)C[C@@H](O)[C@H]1O`, half-maximal inhibition in experiment [1] (IC50) required 680 µM.

`O=C(O[C@@H]1C[C@](OCCCc2ccc(Cl)cc2)(C(=O)O)C[C@@H](O)[C@H]1O)c1snnc1-c1ccccc1`: the IC50 in experiment [1] came to 4.5 µM. Compared with the last molecule, the IC50 is about 150-fold lower.

`O=C(/C=C/c1ccc(O)cc1)O[C@@H]1C[C@](O)(C(=O)O)[C@@H](O)[C@@H](O)[C@H]1O` registered an inhibition in the experiment filed under Rattus norvegicus [2] of 30%.

Take `O=C(/C=C/c1ccc(O)cc1)O[C@@H]1CC(C(=O)O)=C[C@@H](O)[C@H]1O`: the inhibition in the experiment listed under Rattus norvegicus [3] came to 50%.

Consider `O=C(/C=C/c1ccc(O)cc1)O[C@@H]1C[C@H](C(=O)O)C[C@@H](O)[C@H]1O`, for which the inhibition in the experiment filed under Rattus norvegicus [4] turned out to be 50%.

In experiment [1], `O=C(/C=C/c1ccc(O)cc1)O[C@@H]1C[C@](OCCCc2ccccc2)(C(=O)O)C[C@@H](O)[C@H]1O` returned an IC50 of 31 µM.

Molecule `COc1cccc(CO[C@@]2(C(=O)O)C[C@@H](O)[C@@H](O)[C@H](OC(=O)/C=C/c3ccc(O)cc3)C2)c1` showed an IC50 in experiment [1] of 47 µM.

The molecule `O=C(/C=C/c1ccc(O)c(O)c1O)O[C@@H]1C[C@](O)(C(=O)O)C[C@@H](O)[C@H]1O` showed an IC50 in experiment [1] of 310 µM.

`C#CCO[C@@]1(C(=O)O)C[C@@H](O)[C@@H](O)[C@H](OC(=O)/C=C/c2ccc(O)cc2)C1`: it took 230 µM to reach half-maximal inhibition in experiment [1] (IC50).

In turn, `CCO[C@@]1(C(=O)O)C[C@@H](O)[C@@H](O)[C@H](OC(=O)/C=C/c2ccc(O)cc2)C1` gave an inhibition in the experiment filed under Rattus norvegicus [2] of 38%.

The molecule `O=C(/C=C/c1ccc(O)cc1)N[C@@H]1CC(C(=O)O)=C[C@@H](O)[C@H]1O` registered an inhibition in the experiment filed under Rattus norvegicus [2] of 15%.

Turning to `O=C(COc1ccccc1)O[C@@H]1C[C@](OCCCc2ccc(Cl)cc2)(C(=O)O)C[C@@H](O)[C@H]1O`, in experiment [1], the half-maximal inhibitory concentration (IC50) is 12 µM.

Turning to `O=C(/C=C/c1ccc(O)cc1)O[C@@H]1C[C@H](C(=O)O)CC[C@H]1O`, the inhibition in the experiment listed under Rattus norvegicus [2] worked out at 20%.

As to `O=C(/C=C/c1ccc(O)cc1)O[C@@H]1C[C@](OCc2cccs2)(C(=O)O)C[C@@H](O)[C@H]1O`, the half-maximal inhibitory concentration (IC50) in experiment [1] came to 110 µM.

The molecule `COC(=O)[C@]1(O)C[C@@H](O)[C@@H](O)[C@H](OC(=O)/C=C/c2ccc(O)c(O)c2)C1` had an inhibition in the experiment listed under Rattus norvegicus [2] of 50%.

For the molecule `O=C(/C=C/c1ccc(O)cc1)O[C@@H]1C[C@](OCc2ccc(-c3ccccc3)cc2)(C(=O)O)C[C@@H](O)[C@H]1O`, the IC50 in experiment [1] was found to be 21 µM.

As to `O=C(/C=C/c1ccsc1)O[C@@H]1C[C@](O)(C(=O)O)C[C@@H](O)[C@H]1O`, half-maximal inhibition in experiment [1] (IC50) was put at 380 µM.

The molecule `O=C(/C=C/c1ccc(O)cc1)O[C@@H]1C[C@](OCCCCc2ccc(Cl)cc2)(C(=O)O)C[C@@H](O)[C@H]1O` returned an IC50 in experiment [1] of 85 µM.

In experiment [1], `O=C(/C=C/c1ccc(O)cc1)O[C@@H]1C[C@](OCCCc2ccc(Cl)cc2)(C(=O)O)C[C@@H](O)[C@H]1O` gave an IC50 of 2.5 µM.

For `O=C(/C=C/c1ccc(O)cc1)O[C@@H]1C[C@](OCc2ccccc2)(C(=O)O)C[C@@H](O)[C@H]1O`, the IC50 in experiment [1] is 190 µM.

As to `C=Cc1ccc(C(=O)O[C@@H]2C[C@](OCCCc3ccc(Cl)cc3)(C(=O)O)C[C@@H](O)[C@H]2O)cc1`, in experiment [1], the IC50 amounted to 1.3 µM. This IC50 is about 150-fold lower than that of the molecule before.

Take `O=C(/C=C/c1ccc(O)c(O)c1)O[C@@H]1C[C@@](O)(C(=O)O)[C@H](O)[C@@H](O)[C@H]1O`: the inhibition in the experiment filed under Rattus norvegicus [2] worked out at 10%.

As a reminder, the IC50 is the concentration that gives 50% inhibition. Higher therefore signals weaker potency in that assay. Usually inhibition stands for the percentage by which the read-out fell short of the control.
